Laboratory results from the M2OR odorant receptor database.

Tests used:
Conditions in all cases: stereoisomer not certain
[1] = molecular target: T1, UniProt Q8VGC6
T1 sequence (whole entry): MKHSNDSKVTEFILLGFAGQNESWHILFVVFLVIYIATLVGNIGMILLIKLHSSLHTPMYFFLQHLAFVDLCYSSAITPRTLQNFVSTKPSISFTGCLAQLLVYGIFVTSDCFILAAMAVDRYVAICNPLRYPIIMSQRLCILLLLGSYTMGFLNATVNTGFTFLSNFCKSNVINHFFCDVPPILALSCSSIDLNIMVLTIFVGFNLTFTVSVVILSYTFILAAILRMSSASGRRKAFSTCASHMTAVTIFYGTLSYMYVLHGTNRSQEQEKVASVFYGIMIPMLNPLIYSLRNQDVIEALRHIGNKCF
Method in brief: (§1)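 Each entry records the cell line, G-protein, co-transfected protein and tags used. Methods varied with the source, often transient luciferase assays in mammalian cell lines. A receptor–molecule pair is called responsive (active) if the original authors judged its signal statistically different from baseline and non-responsive (inactive) otherwise.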

[2] = molecular target: T2, UniProt Q8VGD7
T2 sequence (whole entry): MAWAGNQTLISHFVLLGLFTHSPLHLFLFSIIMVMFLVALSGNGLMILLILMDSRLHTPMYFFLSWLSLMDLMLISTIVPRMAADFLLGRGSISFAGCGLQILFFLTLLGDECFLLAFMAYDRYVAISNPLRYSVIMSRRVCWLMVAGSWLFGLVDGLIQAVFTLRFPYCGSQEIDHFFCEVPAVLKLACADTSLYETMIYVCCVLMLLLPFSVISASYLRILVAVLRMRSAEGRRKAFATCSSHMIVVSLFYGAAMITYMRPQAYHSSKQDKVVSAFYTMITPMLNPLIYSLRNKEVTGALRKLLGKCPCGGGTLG
Method in brief: as §1

[3] = molecular target: T3, UniProt Q8VGH1
T3 sequence (whole entry): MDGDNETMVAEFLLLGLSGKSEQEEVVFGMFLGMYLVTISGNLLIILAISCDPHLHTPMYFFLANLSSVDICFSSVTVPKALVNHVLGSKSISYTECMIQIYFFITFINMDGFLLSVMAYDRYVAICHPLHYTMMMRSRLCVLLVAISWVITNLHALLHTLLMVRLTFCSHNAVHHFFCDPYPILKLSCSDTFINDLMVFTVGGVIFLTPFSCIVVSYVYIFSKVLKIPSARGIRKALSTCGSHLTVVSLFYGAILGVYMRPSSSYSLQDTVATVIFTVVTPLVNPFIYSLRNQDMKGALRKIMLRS
Method in brief: as §1

[4] = molecular target: T4, UniProt Q8VGJ1
T4 sequence (whole entry): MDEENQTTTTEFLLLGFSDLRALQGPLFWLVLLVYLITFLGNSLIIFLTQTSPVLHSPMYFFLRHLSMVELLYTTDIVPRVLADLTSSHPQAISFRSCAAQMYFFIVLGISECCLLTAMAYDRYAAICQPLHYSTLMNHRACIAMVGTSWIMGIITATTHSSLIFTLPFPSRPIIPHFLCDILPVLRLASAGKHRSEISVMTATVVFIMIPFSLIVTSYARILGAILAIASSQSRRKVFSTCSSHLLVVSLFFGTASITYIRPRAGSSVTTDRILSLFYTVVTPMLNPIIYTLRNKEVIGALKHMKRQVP
Method in brief: as §1

[5] = molecular target: T5, UniProt Q8VGJ3
T5 sequence (whole entry): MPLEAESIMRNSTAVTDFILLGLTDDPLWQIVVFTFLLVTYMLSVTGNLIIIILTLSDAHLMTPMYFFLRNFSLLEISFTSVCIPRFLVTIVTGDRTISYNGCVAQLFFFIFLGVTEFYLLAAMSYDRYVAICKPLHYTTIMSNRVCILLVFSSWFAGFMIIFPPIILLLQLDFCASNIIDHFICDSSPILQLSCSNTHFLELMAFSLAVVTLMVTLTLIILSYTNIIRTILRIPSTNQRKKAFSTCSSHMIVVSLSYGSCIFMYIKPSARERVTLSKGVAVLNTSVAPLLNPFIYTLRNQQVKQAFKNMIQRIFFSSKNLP
Method in brief: as §1

[6] = molecular target: T6, UniProt Q8VGJ5
T6 sequence (whole entry): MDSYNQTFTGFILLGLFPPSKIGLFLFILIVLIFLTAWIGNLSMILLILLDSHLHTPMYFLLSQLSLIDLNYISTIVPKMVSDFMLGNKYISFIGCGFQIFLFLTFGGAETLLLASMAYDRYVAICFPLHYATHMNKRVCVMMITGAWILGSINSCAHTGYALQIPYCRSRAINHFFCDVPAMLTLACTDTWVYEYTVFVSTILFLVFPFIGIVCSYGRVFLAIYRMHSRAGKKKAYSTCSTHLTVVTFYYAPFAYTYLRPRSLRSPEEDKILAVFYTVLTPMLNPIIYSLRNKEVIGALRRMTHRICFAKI
Method in brief: as §1

[7] = molecular target: T7, UniProt Q8VGL0
T7 sequence (whole entry): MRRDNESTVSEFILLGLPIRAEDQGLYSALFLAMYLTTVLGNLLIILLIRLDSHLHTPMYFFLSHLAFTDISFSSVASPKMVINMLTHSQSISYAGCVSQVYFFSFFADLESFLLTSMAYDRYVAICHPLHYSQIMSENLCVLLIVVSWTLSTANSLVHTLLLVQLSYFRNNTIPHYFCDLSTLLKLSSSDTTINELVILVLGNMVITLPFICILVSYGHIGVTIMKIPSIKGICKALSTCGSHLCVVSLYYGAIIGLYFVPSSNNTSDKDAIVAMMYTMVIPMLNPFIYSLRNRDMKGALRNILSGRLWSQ
Method in brief: as §1

[8] = molecular target: T8, UniProt Q8VGL7
T8 sequence (whole entry): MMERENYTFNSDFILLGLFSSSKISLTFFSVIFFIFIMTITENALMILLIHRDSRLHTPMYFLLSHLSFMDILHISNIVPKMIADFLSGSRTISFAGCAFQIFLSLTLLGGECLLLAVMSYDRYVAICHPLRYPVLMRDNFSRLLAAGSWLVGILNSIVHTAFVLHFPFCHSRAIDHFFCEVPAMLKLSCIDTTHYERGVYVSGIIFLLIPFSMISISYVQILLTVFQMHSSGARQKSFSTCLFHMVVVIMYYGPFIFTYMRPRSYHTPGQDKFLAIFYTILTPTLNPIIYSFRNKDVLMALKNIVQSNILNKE
Method in brief: as §1

[9] = molecular target: T9, UniProt Q8VGM2
T9 sequence (whole entry): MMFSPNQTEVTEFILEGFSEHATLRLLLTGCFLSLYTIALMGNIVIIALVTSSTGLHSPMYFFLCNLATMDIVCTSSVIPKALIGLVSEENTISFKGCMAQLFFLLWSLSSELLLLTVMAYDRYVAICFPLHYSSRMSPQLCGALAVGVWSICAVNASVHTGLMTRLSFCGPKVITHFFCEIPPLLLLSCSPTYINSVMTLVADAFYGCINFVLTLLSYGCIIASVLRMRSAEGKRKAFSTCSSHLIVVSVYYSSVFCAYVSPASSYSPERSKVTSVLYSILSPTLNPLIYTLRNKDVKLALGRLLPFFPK
Method in brief: as §1

[10] = molecular target: T10, UniProt Q8VGP6
T10 sequence (whole entry): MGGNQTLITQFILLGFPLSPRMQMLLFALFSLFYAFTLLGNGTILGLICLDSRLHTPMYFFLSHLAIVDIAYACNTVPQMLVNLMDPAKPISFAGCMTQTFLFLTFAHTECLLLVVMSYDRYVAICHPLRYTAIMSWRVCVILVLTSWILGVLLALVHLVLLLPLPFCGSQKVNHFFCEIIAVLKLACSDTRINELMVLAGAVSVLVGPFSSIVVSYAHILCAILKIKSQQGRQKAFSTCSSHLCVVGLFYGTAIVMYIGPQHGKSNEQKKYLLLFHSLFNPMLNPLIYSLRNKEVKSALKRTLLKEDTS
Method in brief: as §1

[11] = molecular target: T11, UniProt Q8VGQ3
T11 sequence (whole entry): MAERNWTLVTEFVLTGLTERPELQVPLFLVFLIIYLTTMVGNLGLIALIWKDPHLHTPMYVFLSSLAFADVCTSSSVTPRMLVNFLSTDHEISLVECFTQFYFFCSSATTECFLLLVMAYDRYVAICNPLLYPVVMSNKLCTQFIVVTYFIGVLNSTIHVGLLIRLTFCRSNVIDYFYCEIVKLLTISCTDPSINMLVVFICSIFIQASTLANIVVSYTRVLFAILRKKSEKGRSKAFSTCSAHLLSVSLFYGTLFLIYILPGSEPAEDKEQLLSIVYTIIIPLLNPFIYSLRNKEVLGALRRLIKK
Method in brief: as §1

[12] = molecular target: T12, UniProt Q8VGT4
T12 sequence (whole entry): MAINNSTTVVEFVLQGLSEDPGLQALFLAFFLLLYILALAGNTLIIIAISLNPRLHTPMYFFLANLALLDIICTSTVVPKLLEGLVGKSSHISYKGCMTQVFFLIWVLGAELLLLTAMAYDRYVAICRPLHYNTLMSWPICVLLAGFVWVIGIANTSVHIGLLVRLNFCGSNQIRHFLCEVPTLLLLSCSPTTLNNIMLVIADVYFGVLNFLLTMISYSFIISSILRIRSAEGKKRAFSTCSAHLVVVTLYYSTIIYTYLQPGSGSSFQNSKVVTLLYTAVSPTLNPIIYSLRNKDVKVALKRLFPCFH
Method in brief: as §1

[13] = molecular target: T13, UniProt Q8VGU3
T13 sequence (whole entry): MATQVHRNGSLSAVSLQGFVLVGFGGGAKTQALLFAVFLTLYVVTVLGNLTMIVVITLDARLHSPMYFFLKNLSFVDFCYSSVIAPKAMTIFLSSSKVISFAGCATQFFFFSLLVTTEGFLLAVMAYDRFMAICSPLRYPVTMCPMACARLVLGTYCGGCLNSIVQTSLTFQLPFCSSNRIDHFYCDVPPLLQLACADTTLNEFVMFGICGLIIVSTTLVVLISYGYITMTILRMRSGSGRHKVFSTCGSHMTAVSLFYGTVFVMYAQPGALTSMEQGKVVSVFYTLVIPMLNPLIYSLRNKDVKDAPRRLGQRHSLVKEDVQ
Method in brief: as §1

[14] = molecular target: T14, UniProt Q8VGV1
T14 sequence (whole entry): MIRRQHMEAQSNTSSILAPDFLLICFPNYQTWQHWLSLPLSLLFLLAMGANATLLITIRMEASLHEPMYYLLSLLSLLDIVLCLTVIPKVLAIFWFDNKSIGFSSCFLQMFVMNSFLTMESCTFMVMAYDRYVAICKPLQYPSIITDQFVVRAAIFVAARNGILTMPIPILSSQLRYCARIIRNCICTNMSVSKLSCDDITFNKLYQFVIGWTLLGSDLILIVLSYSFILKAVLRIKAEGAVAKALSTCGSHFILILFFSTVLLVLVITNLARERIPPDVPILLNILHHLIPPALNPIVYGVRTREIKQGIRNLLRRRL
Method in brief: as §1

[15] = molecular target: T15, UniProt Q8VGV7
T15 sequence (whole entry): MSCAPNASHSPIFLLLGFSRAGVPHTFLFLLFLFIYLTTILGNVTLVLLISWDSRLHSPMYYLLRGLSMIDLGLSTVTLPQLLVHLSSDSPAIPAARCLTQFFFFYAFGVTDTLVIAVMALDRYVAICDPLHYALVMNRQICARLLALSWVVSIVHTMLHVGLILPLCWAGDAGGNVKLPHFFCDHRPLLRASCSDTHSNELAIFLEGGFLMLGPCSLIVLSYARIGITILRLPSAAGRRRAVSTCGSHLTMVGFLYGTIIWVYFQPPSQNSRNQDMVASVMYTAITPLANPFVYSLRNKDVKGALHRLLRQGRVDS
Method in brief: as §1

[16] = molecular target: T16, UniProt Q8VGX3
T16 sequence (whole entry): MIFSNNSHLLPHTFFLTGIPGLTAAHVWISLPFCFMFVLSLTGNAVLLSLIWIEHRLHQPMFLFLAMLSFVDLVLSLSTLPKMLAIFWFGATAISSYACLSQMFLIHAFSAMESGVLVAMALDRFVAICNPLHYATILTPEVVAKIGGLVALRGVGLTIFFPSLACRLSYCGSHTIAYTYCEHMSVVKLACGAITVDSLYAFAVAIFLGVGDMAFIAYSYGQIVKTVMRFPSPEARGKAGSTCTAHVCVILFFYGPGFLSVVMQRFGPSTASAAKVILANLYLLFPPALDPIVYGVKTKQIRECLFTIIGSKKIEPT
Method in brief: as §1

[17] = molecular target: T17, UniProt Q8VGX5
T17 sequence (whole entry): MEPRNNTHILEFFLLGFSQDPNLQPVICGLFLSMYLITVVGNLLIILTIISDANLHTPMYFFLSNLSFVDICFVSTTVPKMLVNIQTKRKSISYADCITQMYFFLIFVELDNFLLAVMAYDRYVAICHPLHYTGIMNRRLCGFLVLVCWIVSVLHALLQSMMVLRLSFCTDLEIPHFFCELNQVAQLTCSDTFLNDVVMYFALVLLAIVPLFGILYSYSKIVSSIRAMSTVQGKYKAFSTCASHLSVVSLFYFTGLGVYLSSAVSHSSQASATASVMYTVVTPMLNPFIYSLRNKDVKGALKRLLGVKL
Method in brief: as §1

Measured: odorant receptor agonist call

c1ccccc1
inactive: all assays above
